In ChEMBL document CHEMBL3272242, “Sulfamylurea hypoglycemic agents. 6. High-potency derivatives” (J Med Chem, 1976):

System: Rattus norvegicus
Assay: Hypoglycemic activity in 18 to 24 hrs-fasted rat assessed as reduction in blood glucose at 5 mg/kg, ip measured after 1 hr relative to saline-treated control
Format: functional
Parameters: scale not given: the % may be the effect or the level left
Conditions: route intraperitoneal
Method in brief: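 Unanesthetized male Charles River rats (200–250 g), fasted 18–24 h, in groups of five or six. Single ip dose. Tail-vein blood drawn before dosing and 1 h after. Glucose measured by ferricyanide reduction micromethod on an autoanalyzer. Value is the percent fall in blood glucose at 1 h versus a saline-treated control group. Significance levels are p < 0.05, 0.01 and 0.001.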

Compound	Activity [%]
O=C(NC1CCCCC1)NS(=O)(=O)N1CCC(CCNC(=O)C2Oc3ccccc3O2)CC1	8
O.O=C(NC1CCCCC1)NS(=O)(=O)N1CCC(CCNC(=O)c2ccnc3ccccc23)CC1	16
CCCNC(=O)NS(=O)(=O)N1CCC(CCNC(=O)c2cc(C(F)(F)F)nn2C)CC1	11
COc1ncccc1C(=O)NCCC1CCN(S(=O)(=O)NC(=O)NC[C@H]2C[C@@H]3C=C[C@@H]2C3)CC1 (relative stereo)	20
O=C(NC[C@@H]1C[C@@H]2C=C[C@@H]1C2)NS(=O)(=O)N1CCC(CCNC(=O)C(F)(F)F)CC1 (relative stereo)	22
COc1ncccc1C(=O)NCCC1CCN(S(=O)(=O)NC(=O)NC[C@@H]2C[C@@H]3CC[C@@H]2O3)CC1 (relative stereo)	34
COc1ccc2nccc(C(=O)NCCC3CCN(S(=O)(=O)NC(=O)NC4CCCCC4)CC3)c2c1.O	15
COc1ccc(NC(=O)NS(=O)(=O)N2CCC(CCNC(=O)c3cc(Cl)ccc3OC)CC2)cc1.O	27
Cn1cc(C(=O)NCCC2CCN(S(=O)(=O)NC(=O)NC34CC5CC(CC(C5)C3)C4)CC2)c(=O)n(C)c1=O.O	27
Cc1ncccc1C(=O)NCCC1CCN(S(=O)(=O)NC(=O)NC2CCCCC2)CC1	16
COc1ncccc1C(=O)NCCC1CCN(S(=O)(=O)NC(=O)NC[C@@H]2C[C@@H]3CC[C@@H]2C3)CC1 (relative stereo)	35
COc1ccc(Cl)cc1C(=O)NCCC1CCN(S(=O)(=O)NC(=O)NN2CCCCCC2)CC1	36
CCCn1cc(C(=O)NCCC2CCN(S(=O)(=O)NC(=O)NC[C@@H]3C[C@@H]4C=C[C@@H]3C4)CC2)c(=O)n(CC)c1=O.O (relative stereo)	19
Cc1cccc(C(=O)NCCC2CCN(S(=O)(=O)NC(=O)NC[C@@H]3C[C@@H]4C=C[C@@H]3C4)CC2)n1 (relative stereo)	20
Cc1ncccc1C(=O)NCCC1CCN(S(=O)(=O)NC(=O)NC[C@@H]2C[C@@H]3C=C[C@@H]2C3)CC1.O (relative stereo)	16
COc1ncccc1C(=O)NCCC1CCN(S(=O)(=O)NC(=O)NCC2CCCO2)CC1 (configuration not stated)	16
COc1ccc(Cl)cc1C(=O)NCCC1CCN(S(=O)(=O)NC(=O)NC[C@@H]2C[C@@H]3CC[C@@H]2O3)CC1 (relative stereo)	30
COc1ccc(Cl)cc1C(=O)NCCC1CCN(S(=O)(=O)NC(=O)NC[C@H]2C[C@@H]3CC[C@@H]2O3)CC1.O (relative stereo)	27
COc1ccc(Cl)cc1C(=O)NCC1CCN(S(=O)(=O)NC(=O)NC[C@@H]2C[C@@H]3C=C[C@@H]2C3)CC1 (relative stereo)	15
CCCCn1cc(C(=O)NCCC2CCN(S(=O)(=O)NC(=O)NC[C@@H]3C[C@@H]4C=C[C@@H]3C4)CC2)c(=O)n(CCCC)c1=O (relative stereo)	12
CCCCCCNC(=O)NS(=O)(=O)N1CCC(CNC(=O)c2cc(Cl)ccc2OC)CC1	17
O=C(NC1CCCCC1)NS(=O)(=O)N1CCC(CCNC(=O)c2csnn2)CC1	19
COc1ccncc1C(=O)NCCC1CCN(S(=O)(=O)NC(=O)NC[C@@H]2C[C@@H]3C=C[C@@H]2C3)CC1 (relative stereo)	14
Cn1cc(C(=O)NCCC2CCN(S(=O)(=O)NC(=O)NC[C@@H]3C[C@@H]4CC[C@@H]3C4)CC2)c(=O)n(C)c1=O.O (relative stereo)	22
CCOCCNC(=O)NS(=O)(=O)N1CCC(CCNC(=O)c2cccnc2OC)CC1	7
COc1ccc2nccc(C(=O)NCCC3CCN(S(=O)(=O)NC(=O)NC[C@@H]4C[C@@H]5C=C[C@@H]4C5)CC3)c2c1 (relative stereo)	10
O=C(NC[C@@H]1C[C@@H]2C=C[C@@H]1C2)NS(=O)(=O)N1CCC(CCNC(=O)c2ccc3ccccc3n2)CC1 (relative stereo)	21
